# Reference: ChEMBL document CHEMBL1159032, “Renal excretion of stevioside in rats” (J Nat Prod, 1992)
# Assays:
# [1] = Clearance in Wistar rat at 4 mg/kg/hr, iv; type: ADME, organism-based; set-up: route intravenous; settings: in vivo
# In short: (§1)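 Male Wistar rats (~345 g, fed, water ad lib) under ip sodium pentobarbital (30 mg/kg) on a heated table, tracheostomized. Stevioside (3% in isotonic Ringer's) was given as a priming dose plus sustained iv infusion via jugular vein. There were two 30-min periods, control then stevioside, with 10 rats per dose group. Carotid blood and timed bladder urine were collected.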
# [2] = Clearance in Wistar rat at 8 mg/kg/hr, iv; type: ADME, organism-based; set-up: route intravenous; settings: in vivo; in short: as §1
# Rattus norvegicus [3] = experiment: Effect on renal excretion in Wistar rat assessed as inulin clearance at 4 mg/kg/hr, iv administered 30 mins after inulin infusion (RVb=6.66 ml/min/kg); type: functional, Kidney
# Rattus norvegicus [4] = experiment: Effect on renal excretion in Wistar rat assessed as fractional sodium excretion at 4 mg/kg/hr, iv (RVb=0.61 %); type: functional, Kidney
# Rattus norvegicus [5] = experiment: Effect on renal excretion in Wistar rat assessed as p-aminohippuric acid clearance at 12 mg/kg/hr, iv administered 30 mins after p-aminohippuric acid infusion (RVb=15.38 ml/min/kg); type: functional, Kidney
# In short: (§2)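 Pentobarbital-anaesthetized (30 mg/kg ip) male Wistar rats (~345 g), 10 per dose group, received a priming dose then a sustained jugular infusion of Ringer's with 2% PAH and 10% inulin at 0.03 ml/min. Clearance was measured over a 30-min control period, then a 30-min iv stevioside priming-plus-infusion period. PAH in carotid plasma and timed bladder urine was measured colorimetrically.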
# Rattus norvegicus [6] = experiment: Effect on renal excretion in Wistar rat assessed as glucose clearance at 8 mg/kg/hr, iv (RVb=0 ml/min/kg); type: functional, Kidney; in short: as §1
# Rattus norvegicus [7] = experiment: Effect on renal excretion in Wistar rat assessed as p-aminohippuric acid clearance at 8 mg/kg/hr, iv administered 30 mins after p-aminohippuric acid infusion (RVb=15.60 ml/min/kg); type: functional, Kidney; in short: as §2
# Rattus norvegicus [8] = experiment: Effect on renal excretion in Wistar rat assessed as p-aminohippuric acid clearance at 16 mg/kg/hr, iv administered 30 mins after p-aminohippuric acid infusion (RVb=16.70 ml/min/kg); type: functional, Kidney; in short: as §2
# Rattus norvegicus [9] = experiment: Effect on renal excretion in Wistar rat assessed as inulin clearance at 8 mg/kg/hr, iv administered 30 mins after inulin infusion (RVb=6.33 ml/min/kg); type: functional, Kidney
# Rattus norvegicus [10] = experiment: Effect on renal excretion in Wistar rat assessed as glucose clearance at 4 mg/kg/hr, iv (RVb=0 ml/min/kg); type: functional, Kidney; in short: as §1
# Rattus norvegicus [11] = experiment: Effect on renal excretion in Wistar rat assessed as glomerular filtration rate at 4 mg/kg/hr, iv (RVb=1.39 %); type: functional, Kidney; settings: in the assay text read “16 mg/kg/hr” for “4 mg/kg/hr”
# In short: (§3)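 Anaesthetized (pentobarbital 30 mg/kg ip) male Wistar rats (~345 g), 10 per group, were studied over a 30-min control period then a 30-min stevioside priming-plus-iv infusion period. Ringer's containing 2% PAH and 10% inulin was infused at 0.03 ml/min. Urine flow from timed bladder collection was expressed as percent of GFR, with GFR taken as inulin clearance (anthrone assay).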
# Rattus norvegicus [12] = experiment: Effect on renal excretion in Wistar rat assessed as fractional sodium excretion at 12 mg/kg/hr, iv (RVb=0.70 %); type: functional, Kidney
# [13] = Clearance in Wistar rat at 12 mg/kg/hr, iv; type: ADME, organism-based; set-up: route intravenous; settings: in vivo; in short: as §1
# Rattus norvegicus [14] = experiment: Effect on renal excretion in Wistar rat assessed as glucose clearance at 12 mg/kg/hr, iv (RVb=0 ml/min/kg); type: functional, Kidney; in short: as §1
# [15] = Clearance in Wistar rat at 16 mg/kg/hr, iv; type: ADME, organism-based; set-up: route intravenous; settings: in vivo; in short: as §1
# Rattus norvegicus [16] = experiment: Effect on renal excretion in Wistar rat assessed as glomerular filtration rate at 4 mg/kg/hr, iv (RVb=1.41 %); type: functional, Kidney; in short: as §3
# Rattus norvegicus [17] = experiment: Effect on renal excretion in Wistar rat assessed as fractional sodium excretion at 16 mg/kg/hr, iv (RVb=0.60 %); type: functional, Kidney
# Rattus norvegicus [18] = experiment: Effect on renal excretion in Wistar rat assessed as inulin clearance at 16 mg/kg/hr, iv administered 30 mins after inulin infusion (RVb=6.29 ml/min/kg); type: functional, Kidney
# Rattus norvegicus [19] = experiment: Effect on renal excretion in Wistar rat assessed as glucose clearance at 16 mg/kg/hr, iv (RVb=0 ml/min/kg); type: functional, Kidney; in short: as §1
# Rattus norvegicus [20] = experiment: Effect on renal excretion in Wistar rat assessed as fractional sodium excretion at 8 mg/kg/hr, iv (RVb=0.58 %); type: functional, Kidney
# Rattus norvegicus [21] = experiment: Effect on renal excretion in Wistar rat assessed as glomerular filtration rate at 12 mg/kg/hr, iv (RVb=1.87 %); type: functional, Kidney; in short: as §3
# Rattus norvegicus [22] = experiment: Effect on renal excretion in Wistar rat assessed as glomerular filtration rate at 8 mg/kg/hr, iv (RVb=1.47 %); type: functional, Kidney; in short: as §3
# Rattus norvegicus [23] = experiment: Effect on renal excretion in Wistar rat assessed as p-aminohippuric acid clearance at 4 mg/kg/hr, iv administered 30 mins after p-aminohippuric acid infusion (RVb=12.88 ml/min/kg); type: functional, Kidney; in short: as §2
# Rattus norvegicus [24] = experiment: Effect on renal excretion in Wistar rat assessed as inulin clearance at 12 mg/kg/hr, iv administered 30 mins after inulin infusion (RVb=5.69 ml/min/kg); type: functional, Kidney
compound,measurement,setting,value
C=C1C[C@@]23CC[C@H]4[C@@](C)(CCC[C@@]4(C)C(=O)O[C@@H]4O[C@H](CO)[C@@H](O)[C@H](O)[C@H]4O)[C@@H]2CC[C@]1(O[C@@H]1O[C@H](CO)[C@@H](O)[C@H](O)[C@H]1O[C@@H]1O[C@H](CO)[C@@H](O)[C@H](O)[C@H]1O)C3 [STEVIOSIDE],clearance,[1],7.21 mL/min/kg
same,clearance,[2],9.63 mL/min/kg
same,Activity,Rattus norvegicus [3],6.02 mL/min/kg
same,Activity,Rattus norvegicus [4],0.79%
same,Activity,Rattus norvegicus [5],28.3 mL/min/kg
same,Activity,Rattus norvegicus [6],1.33 mL/min/kg
same,Activity,Rattus norvegicus [7],19.2 mL/min/kg
same,Activity,Rattus norvegicus [8],33.4 mL/min/kg
same,Activity,Rattus norvegicus [9],6.51 mL/min/kg
same,Activity,Rattus norvegicus [10],0 mL/min/kg
same,Activity,Rattus norvegicus [11],2.36%
same,Activity,Rattus norvegicus [12],1.53%
same,clearance,[13],10.2 mL/min/kg
same,Activity,Rattus norvegicus [14],1.84 mL/min/kg
same,clearance,[15],12.5 mL/min/kg
same,Activity,Rattus norvegicus [16],1.56%
same,Activity,Rattus norvegicus [17],1.55%
same,Activity,Rattus norvegicus [18],6.3 mL/min/kg
same,Activity,Rattus norvegicus [19],2.38 mL/min/kg
same,Activity,Rattus norvegicus [20],1.12%
same,Activity,Rattus norvegicus [21],2.67%
same,Activity,Rattus norvegicus [22],2.19%
same,Activity,Rattus norvegicus [23],12.7 mL/min/kg
same,Activity,Rattus norvegicus [24],5.92 mL/min/kg
